Active and inactive are the calls of the source. No cut-off for these calls is given here.
What was measured:
[1] = system: SiHa; test: Cytotoxicity against human SiHa cells assessed as cell viability after 24 to 48 hrs by MTT assay; type: functional
Method in brief: (§1)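 MTT viability assay in SiHa, HeLa (cervical), MCF-7 (breast) and IMR-32 (neuroblastoma) cells, treated with conjugates over 0.25 to 8 µM for 48 h.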

[2] = system: MCF7; test: Cytotoxicity against human MCF7 cells assessed as cell viability after 24 to 48 hrs by MTT assay; type: functional; method in brief: as §1
[3] = system: HeLa; test: Cytotoxicity against human HeLa cells assessed as cell viability after 24 to 48 hrs by MTT assay; type: functional; method in brief: as §1
[4] = Cytotoxicity against human IMR32 cells assessed as cell viability after 24 to 48 hrs by MTT assay; type: functional, IMR-32; method in brief: as §1
[5] = system: MCF7; test: Cell cycle arrest in human MCF7 cells assessed as accumulation at G0 phase at 4 uM after 48 hrs (reference value: 3%); type: functional
Method in brief: (§2)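 MCF-7 breast cancer cells exposed 48 h to 4, 8, 16 or 32 µM; doxorubicin as positive control. Cell cycle phase distribution (G0, G1, S, G2/M) read as percentage of cells; G0 fraction taken as apoptotic cells.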

[6] = system: MCF7; test: Cell cycle arrest in human MCF7 cells assessed as accumulation at G1 phase at 4 uM after 48 hrs (reference value: 63%); type: functional; method in brief: as §2
[7] = system: MCF7; test: Cell cycle arrest in human MCF7 cells assessed as accumulation at S phase at 4 uM after 48 hrs (reference value: 9%); type: functional; method in brief: as §2
[8] = system: MCF7; test: Cell cycle arrest in human MCF7 cells assessed as accumulation at G2/M phase at 4 uM after 48 hrs (reference value: 25%); type: functional; method in brief: as §2
[9] = system: MCF7; test: Cell cycle arrest in human MCF7 cells assessed as accumulation at G0 phase at 8 uM after 48 hrs (reference value: 3%); type: functional; method in brief: as §2
[10] = system: MCF7; test: Cell cycle arrest in human MCF7 cells assessed as accumulation at G1 phase at 8 uM after 48 hrs (reference value: 63%); type: functional; method in brief: as §2
[11] = system: MCF7; test: Cell cycle arrest in human MCF7 cells assessed as accumulation at S phase at 8 uM after 48 hrs (reference value: 9%); type: functional; method in brief: as §2
[12] = system: MCF7; test: Cell cycle arrest in human MCF7 cells assessed as accumulation at G2/M phase at 8 uM after 48 hrs (reference value: 25%); type: functional; method in brief: as §2
[13] = system: MCF7; test: Cell cycle arrest in human MCF7 cells assessed as accumulation at G0 phase at 16 uM after 48 hrs (reference value: 3%); type: functional; method in brief: as §2
[14] = system: MCF7; test: Cell cycle arrest in human MCF7 cells assessed as accumulation at G1 phase at 16 uM after 48 hrs (reference value: 63%); type: functional; method in brief: as §2
[15] = system: MCF7; test: Cell cycle arrest in human MCF7 cells assessed as accumulation at S phase at 16 uM after 48 hrs (reference value: 9%); type: functional; method in brief: as §2
[16] = system: MCF7; test: Cell cycle arrest in human MCF7 cells assessed as accumulation at G2/M phase at 16 uM after 48 hrs (reference value: 25%); type: functional; method in brief: as §2
[17] = system: MCF7; test: Cell cycle arrest in human MCF7 cells assessed as accumulation at G0 phase at 32 uM after 48 hrs (reference value: 3%); type: functional; method in brief: as §2
[18] = system: MCF7; test: Cell cycle arrest in human MCF7 cells assessed as accumulation at G1 phase at 32 uM after 48 hrs (reference value: 63%); type: functional; method in brief: as §2
[19] = system: MCF7; test: Cell cycle arrest in human MCF7 cells assessed as accumulation at S phase at 32 uM after 48 hrs (reference value: 9%); type: functional; method in brief: as §2
[20] = system: MCF7; test: Cell cycle arrest in human MCF7 cells assessed as accumulation at G2/M phase at 32 uM after 48 hrs (reference value: 25%); type: functional; method in brief: as §2
[21] = system: MCF7; test: Down regulation of ER alpha expression in human MCF7 cells at 4 uM after 24 hrs by luciferase reporter gene assay; type: functional, cell-based
Method in brief: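 MCF-7 cells first transfected with ERα construct for 48 h, then compound exposure at 4 µM for 24 h; luciferase-based read-out; etoposide and doxorubicin run as standards.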

[22] = system: MCF7; test: Down regulation of Bcl-2 expression in human MCF7 cells at 1 uM after 24 hrs by Western blot analysis; type: functional, cell-based
[23] = system: MCF7; test: Down regulation of cyclin D expression in human MCF7 cells at 1 uM after 24 hrs by Western blot analysis; type: functional, cell-based
[24] = system: MCF7; test: Down regulation of survivin expression in human MCF7 cells at 1 uM after 24 hrs by Western blot analysis; type: functional, cell-based

SMILES | Activity [1] [µM] | Activity [2] [µM] | Activity [3] [µM] | Activity [4] [µM] | further results
COc1cc(-c2cc(C(=O)N3CCN(C(=O)c4cccnc4Nc4ccc(F)cc4)CC3)nc3cc(-c4ccccc4)nn23)cc(OC)c1OC | 5.25 | 6.28 | 2.57 | 5.75 | 
COc1ccc(-c2cc(C(=O)N3CCN(C(=O)c4cccnc4Nc4ccc(OC)c(OC)c4)CC3)nc3cc(-c4ccccc4)nn23)cc1 | 3.73 | 2.53 | 5.87 | 5.12 | 
COc1ccc(-c2cc(C(=O)N3CCN(C(=O)c4cccnc4Nc4ccccc4)CC3)nc3cc(-c4ccccc4)nn23)cc1 | 3.33 | 2.16 | 2.43 | 4.75 | Activity [5]: 1%; Activity [6]: 52%; Activity [7]: 9%; Activity [8]: 37%; Activity [9]: 2%; Activity [10]: 57%; Activity [11]: 9%; Activity [12]: 32%; Activity [13]: 4%; Activity [14]: 64%; Activity [15]: 7%; Activity [16]: 25%; Activity [17]: 13%; Activity [18]: 38%; Activity [19]: 10%; Activity [20]: 39%; Activity [21]: Active; Activity [22]: Active; Activity [23]: Active; Activity [24]: Active
COc1cccc2c1C(=O)c1c(O)c3c(c(O)c1C2=O)C[C@@](O)(C(=O)CO)C[C@@H]3O[C@H]1C[C@H](N)[C@H](O)[C@H](C)O1 [DOXORUBICIN] | 3.93 | 0.473 | 1.25 | 4.5 | Activity [5]: 1%; Activity [6]: 44%; Activity [7]: 8%; Activity [8]: 48%; Activity [9]: 4%; Activity [10]: 37%; Activity [11]: 9%; Activity [12]: 50%; Activity [13]: 6%; Activity [14]: 34%; Activity [15]: 11%; Activity [16]: 49%; Activity [17]: 8%; Activity [18]: 36%; Activity [19]: 10%; Activity [20]: 46%
COc1cc(-c2cc(C(=O)N3CCN(C(=O)c4cccnc4Nc4ccccc4)CC3)nc3cc(-c4ccccc4)nn23)cc(OC)c1OC | 5.1 | 6.93 | 2.99 | 7.25 | 
COc1ccc(-c2cc(C(=O)N3CCN(C(=O)c4cccnc4Nc4ccccc4)CC3)nc3cc(-c4ccccc4)nn23)cc1OC | 5.93 | 6.12 | 2.88 | 6.5 | 
COc1ccc(Nc2ncccc2C(=O)N2CCN(C(=O)c3cc(-c4ccc(OC)c(OC)c4)n4nc(-c5ccccc5)cc4n3)CC2)cc1 | 5.1 | 2.85 | 4.62 | 5.87 | 
COc1ccc(Nc2ncccc2C(=O)N2CCN(C(=O)c3cc(-c4ccc(F)cc4)n4nc(-c5ccccc5)cc4n3)CC2)cc1OC | 6.62 | 2.69 | 6.33 | 5.25 | 
COc1ccc(Nc2ncccc2C(=O)N2CCN(C(=O)c3cc(-c4ccc(OC)cc4)n4nc(-c5ccccc5)cc4n3)CC2)cc1 | 4.36 | 2.93 | 3.72 | 6.37 | 
COc1ccc(Nc2ncccc2C(=O)N2CCN(C(=O)c3cc(-c4ccc(F)cc4)n4nc(-c5ccccc5)cc4n3)CC2)cc1 | 4.56 | 8.08 | 6.6 | 5.37 | 
O=C(c1cc(-c2ccc(F)cc2)n2nc(-c3ccccc3)cc2n1)N1CCN(C(=O)c2cccnc2Nc2ccccc2)CC1 | 2.65 | 1.79 | 2.29 | 4.65 | Activity [5]: 1%; Activity [6]: 52%; Activity [7]: 8%; Activity [8]: 38%; Activity [9]: 2%; Activity [10]: 54%; Activity [11]: 10%; Activity [12]: 33%; Activity [13]: 5%; Activity [14]: 58%; Activity [15]: 8%; Activity [16]: 28%; Activity [17]: 9%; Activity [18]: 44%; Activity [19]: 9%; Activity [20]: 39%; Activity [21]: Active; Activity [22]: Active; Activity [23]: Active; Activity [24]: Active
COc1ccc(Nc2ncccc2C(=O)N2CCN(C(=O)c3cc(-c4cc(OC)c(OC)c(OC)c4)n4nc(-c5ccccc5)cc4n3)CC2)cc1 | 3.87 | 3.02 | 2.85 | 5.87 | 
COc1ccc(-c2cc(C(=O)N3CCN(C(=O)c4cccnc4Nc4cc(OC)c(OC)c(OC)c4)CC3)nc3cc(-c4ccccc4)nn23)cc1 | 6.08 | 3.83 | 4.24 | 6.62 | 
O=C(c1cc(-c2ccc(F)cc2)n2nc(-c3ccccc3)cc2n1)N1CCN(C(=O)c2cccnc2Nc2ccc(F)cc2)CC1 | 7.21 | 3.34 | 3.86 | 5.62 | 
COc1cc(Nc2ncccc2C(=O)N2CCN(C(=O)c3cc(-c4ccc(F)cc4)n4nc(-c5ccccc5)cc4n3)CC2)cc(OC)c1OC | 4.07 | 7.59 | 4.31 | 5 | 
COc1cc(Nc2ncccc2C(=O)N2CCN(C(=O)c3cc(-c4ccc(Cl)c(Cl)c4)n4nc(-c5ccccc5)cc4n3)CC2)cc(OC)c1OC | 3.65 | 5.38 | 4.52 | 5.62 | 
COc1ccc(-c2cc(C(=O)N3CCN(C(=O)c4cccnc4Nc4ccc(F)cc4)CC3)nc3cc(-c4ccccc4)nn23)cc1OC | 5.64 | 7.02 | 3.16 | 5.87 | 
COc1ccc(-c2cc(C(=O)N3CCN(C(=O)c4cccnc4Nc4cc(OC)c(OC)c(OC)c4)CC3)nc3cc(-c4ccccc4)nn23)cc1OC | 7.65 | 7.34 | 4.24 | 4.88 | 
COc1ccc(-c2cc(C(=O)N3CCN(C(=O)c4cccnc4Nc4ccc(F)cc4)CC3)nc3cc(-c4ccccc4)nn23)cc1 | 5.93 | 4.97 | 3.79 | 5.87 | 
O=C(c1cc(-c2ccc(Cl)c(Cl)c2)n2nc(-c3ccccc3)cc2n1)N1CCN(C(=O)c2cccnc2Nc2ccc(F)cc2)CC1 | 5.27 | 4.73 | 4.27 | 5.87 | 
COc1ccc(Nc2ncccc2C(=O)N2CCN(C(=O)c3cc(-c4cc(OC)c(OC)c(OC)c4)n4nc(-c5ccccc5)cc4n3)CC2)cc1OC | 3.73 | 4.24 | 6.08 | 5.75 | 
COc1ccc(Nc2ncccc2C(=O)N2CCN(C(=O)c3cc(-c4ccc(Cl)c(Cl)c4)n4nc(-c5ccccc5)cc4n3)CC2)cc1OC | 3.73 | 5.95 | 5.11 | 7.15 | 
COc1ccc(Nc2ncccc2C(=O)N2CCN(C(=O)c3cc(-c4ccc(Cl)c(Cl)c4)n4nc(-c5ccccc5)cc4n3)CC2)cc1 | 3.92 | 6.12 | 2.64 | 5 | 
O=C(c1cc(-c2ccc(Cl)c(Cl)c2)n2nc(-c3ccccc3)cc2n1)N1CCN(C(=O)c2cccnc2Nc2ccccc2)CC1 | 5.93 | 5.3 | 2.57 | 7.87 | 
COc1ccc(Nc2ncccc2C(=O)N2CCN(C(=O)c3cc(-c4ccc(OC)c(OC)c4)n4nc(-c5ccccc5)cc4n3)CC2)cc1OC | 5.93 | 2.61 | 5.7 | 5.25 | 

Reference: ChEMBL document CHEMBL3784968, “Synthesis and mechanistic aspects of 2-anilinonicotinyl-pyrazolo[1,5-a]pyrimidine conjugates that regulate cell proliferation in MCF-7 cells via estrogen signaling” (2016)
